IC50 and Activity data for 20 compounds are collected here from ChEMBL document CHEMBL3112453, “Novel lung adenocarcinoma and nuclear factor-kappa B (NF-κB) inhibitors: synthesis and evaluation of lantadene congeners” (Eur J Med Chem, 2014).

The test system of data set [1] is A549. Description: Cytotoxicity against human A549 cells after 48 hrs by MTT assay. It counts as functional, cell-based. Put shortly: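 A549 cells grown in RPMI with 5% FBS and 1% penicillin-streptomycin. Seeded at 4000 cells/well, attached overnight, then exposed to compound at 0.01–100 µmol for 48 h. MTT added for 4 h, formazan dissolved in DMSO, absorbance read at 570 nm. Mean of at least three independent experiments, each in triplicate.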
For orientation: Tetrazolium assays rely on reduction of a dye to a coloured formazan, in cell work by metabolically active cells.

Data set [2] is described as follows: Inhibition of TNF-alpha-induced NF-kappaB (unknown origin) activation transfected in human A549 cells after 7 hrs by bright-glo luciferase reporter gene assay. The class given is cell-based. Put shortly:
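A549 cells co-transfected with pNF-κB-Luc and pSV-β-galactosidase (internal control) using lipofectamine. Medium changed at 6 h, cells cultured a further 6 h, then given TNF-α 15 ng/ml and compound together for 7 h. Read-out is Bright-Glo luciferase, corrected for background and viability and expressed relative to TNF-α-only cells. IC50 from a variable-slope sigmoidal fit.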
A general note: Reporter assays use an easily measured gene product as a stand-in for the process of interest.

The test system of data set [3] is A549. In words: Cytotoxicity against human A549 cells transfected with NF-kappaB assessed as reduction of cell viability relative to control. The class given is cell-based. Further details: concentration or dose not given beside the values.
Data set [4] deals with T1, Inhibitor of nuclear factor kappa-B kinase subunit beta (Homo sapiens, UniProt O14920).
T1 sequence (O14920 whole entry): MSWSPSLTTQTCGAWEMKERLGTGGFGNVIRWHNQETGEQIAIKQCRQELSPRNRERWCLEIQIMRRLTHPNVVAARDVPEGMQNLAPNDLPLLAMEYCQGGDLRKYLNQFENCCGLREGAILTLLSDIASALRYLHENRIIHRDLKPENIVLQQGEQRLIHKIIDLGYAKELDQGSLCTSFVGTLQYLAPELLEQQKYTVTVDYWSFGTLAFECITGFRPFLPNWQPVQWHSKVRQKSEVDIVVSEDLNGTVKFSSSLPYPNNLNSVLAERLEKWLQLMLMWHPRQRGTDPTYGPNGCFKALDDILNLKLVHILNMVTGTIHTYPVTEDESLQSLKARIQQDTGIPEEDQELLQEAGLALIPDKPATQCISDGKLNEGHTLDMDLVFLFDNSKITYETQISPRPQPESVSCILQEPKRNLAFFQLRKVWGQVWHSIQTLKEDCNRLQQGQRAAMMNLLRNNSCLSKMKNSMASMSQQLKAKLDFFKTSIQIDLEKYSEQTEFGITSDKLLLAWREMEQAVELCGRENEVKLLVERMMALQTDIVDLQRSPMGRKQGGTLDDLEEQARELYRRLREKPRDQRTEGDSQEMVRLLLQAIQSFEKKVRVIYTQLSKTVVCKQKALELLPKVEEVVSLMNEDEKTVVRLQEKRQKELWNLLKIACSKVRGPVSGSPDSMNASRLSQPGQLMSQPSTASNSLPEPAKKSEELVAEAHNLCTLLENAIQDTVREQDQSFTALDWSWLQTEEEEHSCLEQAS
Description: Inhibition of FLAG-tagged human recombinant IKKbeta phosphorylation expressed in baculovirus infected insect Sf9 cells after 1 hr by luminescence assay. Put shortly: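 Kinase reaction ran 1 h at room temperature with bacterially expressed GST-IkBα substrate and 500 nmol ATP, in 25 mmol/l HEPES pH 7.5, 10 mmol/l Mg acetate, 1 mmol DTT, 0.01% BSA and 0.01% Tween20. Stopped with equal volume Kinase-Glo, 10 min RT, then luminescence of remaining ATP read.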

Consider `COC(=O)[C@@]12CC[C@]3(C)C(=CC[C@@H]4[C@@]5(C)CC[C@H](O)C(C)(C)[C@@H]5CC[C@]43C)[C@@H]1CC(C)(C)C[C@H]2O`, for which the IC50 in data set [1] and in data set [2] was greater than 10 µmol throughout. The Activity in data set [3] is listed as less than 5%.
In the case of `COC(=O)[C@@]12CC[C@]3(C)C(=CC[C@@H]4[C@@]5(C)CCC(=O)C(C)(C)[C@@H]5CC[C@]43C)[C@@H]1CC(C)(C)C[C@H]2O`, the IC50 in data set [1] and in data set [2] was greater than 10 µmol throughout. In addition, the Activity in data set [3] is recorded as less than 5%.
As for `C/C=C(/C)C(=O)O[C@@H]1CC(C)(C)C[C@H]2C3=CC[C@@H]4[C@@]5(C)CCC(=O)C(C)(C)[C@@H]5CC[C@@]4(C)[C@]3(C)CC[C@@]12C(=O)O` [LANTADENE A], the values for the IC50 in data set [1] and in data set [2] were 2.84 µmol and 1.06 µmol, respectively. In data set [3], the Activity is less than 5%.
`CC(C)=CC(=O)O[C@@H]1CC(C)(C)C[C@H]2C3=CC[C@@H]4[C@@]5(C)CC/C(=N\O)C(C)(C)[C@@H]5CC[C@@]4(C)[C@]3(C)CC[C@@]12C(=O)O`: the IC50 in data set [1] and in data set [2] was greater than 10 µmol each time. For the same compound, the Activity in data set [3] is less than 5%.
Take `C/C=C(\C)C(=O)O[C@@H]1CC(C)(C)C[C@H]2C3=CC[C@@H]4[C@@]5(C)CC/C(=N\O)C(C)(C)[C@@H]5CC[C@@]4(C)[C@]3(C)CC[C@@]12C(=O)O`: the IC50 in data set [1] and in data set [2] was greater than 10 µmol in each case. The Activity in data set [3] is less than 5%.
For the compound `CC1(C)C[C@@H](O)[C@]2(C(=O)O)CC[C@]3(C)C(=CC[C@@H]4[C@@]5(C)CCC(=O)C(C)(C)[C@@H]5CC[C@]43C)[C@@H]2C1`, the results for the IC50 in data set [1] and in data set [2] were greater than 10 µmol and 6.42 µmol, respectively. For the same compound, in data set [3], the Activity was less than 5%.
The like results for `CC1(C)C[C@@H](OC(=O)c2ccccc2Cl)[C@]2(C(=O)O)CC[C@]3(C)C(=CC[C@@H]4[C@@]5(C)CCC(=O)C(C)(C)[C@@H]5CC[C@]43C)[C@@H]2C1` were, in that order, greater than 10 µmol, greater than 10 µmol and less than 5%.
With `C/C=C(\C)C(=O)O[C@@H]1CC(C)(C)C[C@H]2C3=CC[C@@H]4[C@@]5(C)CC[C@H](OC(=O)c6ccccc6Cl)C(C)(C)[C@@H]5CC[C@@]4(C)[C@]3(C)CC[C@@]12C(=O)O`, the values for the IC50 in data set [1] and in data set [2] were 6.8 µmol and 4.18 µmol, respectively. Further, the Activity in data set [3] is less than 5%.
With `C/C=C(\C)C(=O)O[C@@H]1CC(C)(C)C[C@H]2C3=CC[C@@H]4[C@@]5(C)CC[C@H](OC(C)=O)C(C)(C)[C@@H]5CC[C@@]4(C)[C@]3(C)CC[C@@]12C(=O)O`, the IC50 in data set [1] came out at 5.42 µmol; in data set [2], 2.8 µmol. Moreover, the Activity in data set [3] is less than 5%.
In the case of `CC(C)=CC(=O)O[C@@H]1CC(C)(C)C[C@H]2C3=CC[C@@H]4[C@@]5(C)CC[C@H](O)C(C)(C)[C@@H]5CC[C@@]4(C)[C@]3(C)CC[C@@]12C(=O)O` [Reduced Lantadene B], the IC50 stood at 0.43 µmol in data set [1], 4.24 µmol in data set [4] and 1.02 µmol in data set [2]. The Activity in data set [3] was less than 5%.
For the compound `CC(=O)O[C@H]1CC[C@]2(C)[C@H]3CC=C4[C@@H]5CC(C)(C)C[C@@H](OC(C)=O)[C@]5(C(=O)O)CC[C@@]4(C)[C@]3(C)CC[C@H]2C1(C)C`, the IC50 in data set [1] and in data set [2] was greater than 10 µmol in each case. Further, the Activity in data set [3] was less than 5%.
Regarding `CC(C)=CC(=O)O[C@@H]1CC(C)(C)C[C@H]2C3=CC[C@@H]4[C@@]5(C)CCC(=O)C(C)(C)[C@@H]5CC[C@@]4(C)[C@]3(C)CC[C@@]12C(=O)O`, the IC50 in data set [1] turned out to be 1.19 µmol; in data set [2], 1.56 µmol. Besides, the Activity in data set [3] is listed as less than 5%.
The like results for `CC(C)=CC(=O)O[C@@H]1CC(C)(C)C[C@H]2C3=CC[C@@H]4[C@@]5(C)CC[C@H](OC(=O)c6ccccc6Cl)C(C)(C)[C@@H]5CC[C@@]4(C)[C@]3(C)CC[C@@]12C(=O)O` were, in that order, 6.52 µmol, 3.7 µmol and less than 5%.
On the same counts, the results for `CC(=O)O[C@H]1CC[C@]2(C)[C@H]3CC=C4[C@@H]5CC(C)(C)C[C@@H](OC(=O)C=C(C)C)[C@]5(C(=O)O)CC[C@@]4(C)[C@]3(C)CC[C@H]2C1(C)C` are 4.9 µmol, 2.32 µmol and less than 5%.
On the same counts, the results for `CC1(C)C[C@@H](OC(=O)c2ccccc2)[C@]2(C(=O)O)CC[C@]3(C)C(=CC[C@@H]4[C@@]5(C)CCC(=O)C(C)(C)[C@@H]5CC[C@]43C)[C@@H]2C1` are greater than 10 µmol, greater than 10 µmol and less than 5%.
For `C/C=C(/C)C(=O)O[C@@H]1CC(C)(C)C[C@H]2C3=CC[C@@H]4[C@@]5(C)CC[C@H](O)C(C)(C)[C@@H]5CC[C@@]4(C)[C@]3(C)CC[C@@]12C(=O)O` [Reduced Lantadene A], the IC50 in data set [1] came out at 0.79 µmol; in data set [4], 2.62 µmol; in data set [2] it was 0.98 µmol. Further, the Activity in data set [3] is listed as less than 5%.
As for `CC1(C)C[C@@H](O)[C@]2(C(=O)O)CC[C@]3(C)C(=CC[C@@H]4[C@@]5(C)CC[C@H](O)C(C)(C)[C@@H]5CC[C@]43C)[C@@H]2C1`, the IC50 in data set [1] and in data set [2] was greater than 10 µmol throughout. Moreover, the Activity in data set [3] is less than 5%.
With `C/C=C(\C)C(=O)O[C@@H]1CC(C)(C)C[C@H]2C3=CC[C@@H]4[C@@]5(C)CC[C@H](OC(=O)c6ccccc6)C(C)(C)[C@@H]5CC[C@@]4(C)[C@]3(C)CC[C@@]12C(=O)O`, the IC50 in data set [1] was 7.36 µmol; in data set [2], 5.04 µmol. The Activity in data set [3] is less than 5%.
Regarding `CC(C)=CC(=O)O[C@@H]1CC(C)(C)C[C@H]2C3=CC[C@@H]4[C@@]5(C)CC[C@H](OC(=O)c6ccccc6)C(C)(C)[C@@H]5CC[C@@]4(C)[C@]3(C)CC[C@@]12C(=O)O`, the IC50 in data set [1] is 7.2 µmol; in data set [2] it was 4.64 µmol. Besides, the Activity in data set [3] is reported as less than 5%.
As for `CC1(C)C[C@@H](OC(=O)/C=C/c2ccccc2)[C@]2(C(=O)O)CC[C@]3(C)C(=CC[C@@H]4[C@@]5(C)CCC(=O)C(C)(C)[C@@H]5CC[C@]43C)[C@@H]2C1`, the IC50 in data set [1] stood at 3.64 µmol; in data set [2], 2.42 µmol. In addition, the Activity in data set [3] is given as less than 5%.
